Reference: ChEMBL document CHEMBL1144519, “A Pd(0) based cross-coupling approach to the synthesis of 2-amidopurines and their evaluation as CDK inhibitors” (Bioorg Med Chem, 2007)

Experiments:
[1] = Inhibition of CDK1/Cyclin B from M phase starfish oocytes; design: species or system Marthasterias glacialis; conditions: oocyte
In short: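 CDK1/cyclin B extracted in homogenization buffer from M-phase Marthasterias glacialis oocytes and affinity-purified on p9CKShs1-Sepharose, eluted with free p9CKShs1. Read-out was P81 phosphocellulose binding, phosphoric acid washes and scintillation counting. Values are blank-subtracted, % of uninhibited activity, with DMSO controls.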

[2] = molecular target: Cyclin-dependent kinase 5/CDK5 activator 1 (Homo sapiens, UniProt Q00535); assay: Inhibition of recombinant mammalian CDK5/p25 expressed in Escherichia coli
Cyclin-dependent kinase 5/CDK5 activator 1, sequence (Q00535 whole entry, the tested form may be a part): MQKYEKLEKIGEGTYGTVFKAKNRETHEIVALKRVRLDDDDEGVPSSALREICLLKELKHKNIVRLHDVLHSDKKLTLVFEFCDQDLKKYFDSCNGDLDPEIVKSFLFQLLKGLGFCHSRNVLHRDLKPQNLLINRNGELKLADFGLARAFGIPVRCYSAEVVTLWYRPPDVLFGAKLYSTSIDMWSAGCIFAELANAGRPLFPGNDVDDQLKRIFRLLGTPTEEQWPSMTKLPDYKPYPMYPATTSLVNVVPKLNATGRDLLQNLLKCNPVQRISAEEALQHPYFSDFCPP
Cyclin-dependent kinase 5/CDK5 activator 1, sequence (Q15078 whole entry, further chain, the tested form may be a part): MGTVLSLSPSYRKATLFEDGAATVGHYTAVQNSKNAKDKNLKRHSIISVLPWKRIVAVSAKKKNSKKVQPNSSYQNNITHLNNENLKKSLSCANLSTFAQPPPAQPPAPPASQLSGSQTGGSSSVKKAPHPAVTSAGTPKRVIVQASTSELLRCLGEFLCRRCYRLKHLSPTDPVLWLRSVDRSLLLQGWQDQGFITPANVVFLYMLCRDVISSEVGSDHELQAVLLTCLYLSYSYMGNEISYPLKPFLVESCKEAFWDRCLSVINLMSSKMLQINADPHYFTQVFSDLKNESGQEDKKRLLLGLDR
In short: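 Kinase was CDK5 with p25, a truncated p35 activator. Phosphate incorporation was measured on P81 phosphocellulose paper by scintillation counting. Activity is blank-corrected and expressed as % of activity without inhibitor, with DMSO controls.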

| IC50 [2] [nM] | Structure (SMILES) | IC50 [1] [nM] |
| --- | --- | --- |
| 19000 | COc1ccc(C(=O)Nc2nc(NCc3ccc(Cl)cc3)c3ncn(C(C)C)c3n2)cc1 | 40000 |
| 1300 | COc1ccc(CNc2nc(NC(=O)C(C)C)nc3c2ncn3C(C)C)cc1 | 940 |
| 1800 | COc1ccc(CNc2nc(NC(=O)CC(C)C)nc3c2ncn3C(C)C)cc1 | 2300 |
| 2100 | COc1ccc(CNc2nc(C(=O)NCC(C)C)nc3c2ncn3C(C)C)cc1 | 2400 |
| 3900 | CCCC(=O)Nc1nc(NCc2ccc(OC)cc2)c2ncn(C(C)C)c2n1 | 4400 |
| 900 | CC(C)C(=O)Nc1nc(NCc2ccc(Cl)cc2)c2ncn(C(C)C)c2n1 | 1200 |
| 2000 | CC(C)NC(=O)c1nc(NCc2ccc(Cl)cc2)c2ncn(C(C)C)c2n1 | 1700 |
| 6600 | COCCNc1nc(NC(=O)CC(C)C)nc2c1ncn2C(C)C | 9600 |
| 3400 | COc1ccc(CNc2nc(NC(=O)c3ccc(OC)cc3)nc3c2ncn3C(C)C)cc1 | 4600 |
| 1600 | COc1ccc(CNc2nc(NC(=O)CC(C)=O)nc3c2ncn3C(C)C)cc1 | 2400 |
| – | COCCNc1nc(NC(=O)c2ccc(OC)cc2)nc2c1ncn2C(C)C | > 10000 |
| 16000 | COCCNc1nc(C(=O)NCC(C)C)nc2c1ncn2C(C)C | 7200 |
| 2400 | COc1ccc(CNc2nc(C(=O)NC(C)C)nc3c2ncn3C(C)C)cc1 | 2300 |
| 2100 | CCCC(=O)Nc1nc(NCc2ccc(Cl)cc2)c2ncn(C(C)C)c2n1 | 2900 |
| 13000 | COCCNc1nc(C(=O)NC(C)C)nc2c1ncn2C(C)C | 8300 |
| 1600 | CC(C)CC(=O)Nc1nc(NCc2ccc(Cl)cc2)c2ncn(C(C)C)c2n1 | 3000 |
| 10000 | CCCC(=O)Nc1nc(NCCOC)c2ncn(C(C)C)c2n1 | 13000 |
| – | COCCNc1nc(NC(=O)CC(C)=O)nc2c1ncn2C(C)C | > 10000 |
| 7000 | COCCNc1nc(NC(=O)C(C)C)nc2c1ncn2C(C)C | – |
